Reference: the RNAGym collection of RNA variant scans (doi:10.1126/science.aae0568)
Variants at the floor of the assay were thinned out.

B1: tRNA (parent)
chain: GUUCCGUUGGCGUAAUGGUAACGCGUCUCCCUCCUAAGGAGAAGACUGCGGGUUCGAGUCCCGUACGGAACG

Variants of: B1
Test: yeast fitness relative to wild type (ratio to wild type); higher = fitter; tRNA-Arg(CCU), competitive growth, 37 C, YPD
Procedure, shortened: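 Variants of the tRNA-Arg(CCU) gene, chemically synthesised with a 3% per-site mutation rate at 69 sites, were placed at the native genomic locus in Saccharomyces cerevisiae. The pooled strains were competed in YPD at 37°C for 24 hours in six parallel replicates. Gene amplicons from the start population and from each end population were read by 100-nucleotide paired-end sequencing. Darwinian fitness relative to wild type came from changes in genotype frequencies; genotypes needed ≥ 100 starting reads, and estimates < 0.5 were set to 0.5.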

| Variant | yeast fitness |
| --- | --- |
| GUUCCGUUGGCGUAAUGGUAACGCGUCUCCCUCCUGACGAGAAGACUGCGGCUUCGUGUCCCGUACGGAACG | ≤ 0.5 |
| GUUCCGUUGGCGUAAUGGUAACGCGUCUCCCUCCUGAGGAGGAGACUGCGGGUUCGAGUCCCGUACGGAGCG | 0.54 |
| GUUCCGUUGGCGUAAUGGUAACGCGUCUCCCUCCUGAGGACAAGACUGCGGGUUCGAGUGCCGUACGGAACG | 0.682 |
| GUUCCGUUGGCGUAAUGGUAACGCGUCUCCCUCCUGAGGAGAAGACUGCGGGUUAGAGUCCCGUACCGAACG | ≤ 0.5 |
| GUUCCGUUGGCGUAAUGGUAACGCGUCUCCCUCCUGAGGAGAAGACUGCGGGUUCGAGUAGCGUUCGGAACG | ≤ 0.5 |
| GUUCCGUUGGCGUAAUGGUAACGCGUCUCCCUCCUGAGGAGAUGACUCCGGGUUCGAGUCCCGUACGGAACG | 0.556 |
| GUUCCGUUGGCGUAAUGGUAACGCGUCUCCCUCCUGAGGAGAAGACUGCGGGUUCGAGUCUCGUACGGAUCG | 0.755 |
| GUUCCGUUGGCGUAAUGGUAACGCGUCUCCCUCCUGAGGAGAAGACUGCGGGUUCGCGUCCCGUACGGAACG | 0.645 |
| GUUCCGUUGGCGUAAUGGUAACGCGUCUCCCUCCUGAGGAGAAGACUGCGGGUUCGUGUCCCGUACGGAACG | 0.859 |
| GUUCCGUUGGCGUAAUGGUAACGCGUCUCCCUCCUGAGGAGAAGGCUGCGGGUUCGAGUCCCGUACGGAACG | 0.944 |
| GUUCCGUUGGCGUAAUGGUAACGCGUCUCCCUCCUGAGGAGAAGUCUGCGGGUUCGAGUCCCGUACGGAACG | 1.04 |
| GUUCCGUUGGCGUAAUGGUAACGCGUCUCCCUCCUGAGGAGAAGCCUGCGGGUUCGAGUCCCGUACGGAACG | 1.01 |
| GUUCCGUUGGCGUAAUGGUAACGCGUCUCCCUCCUGAGGAGAAGAGUGCGGGUUCGAGUCCCAUACGGAACG | 0.652 |
| GUUCCGUUGGCGUAAUGGUAACGCGUCUCCCUCCUGAGGAGAAGACUGCGGGUUGGAGUCCCGUGCGGAACG | ≤ 0.5 |
| GUUCCGUUGGCGUAAUGGUAACGCGUCUCCCUCCUGAGGAGAAGACUGUGGGUUCGAGUCCCGUACGGACCG | 0.663 |
| GUUCCGUUGGCGUAAUGGUAACGCGUCUCCCUCCUGAGGAGAAGACUGCGGGUUCGAGUCUCGUAUGGAACG | 0.543 |
| GUUCCGUUGGCGUAAUGGUAACGCGUCUCCCUCCUGAGGAAAGGACUGCGGGUUCGAGUUCCGUACGGACCG | ≤ 0.5 |
| GUUCCGUUGGCGUAAUGGUAACGCGUCUCCCUCCUGAGGAGAAGACUGCGGGUUCGGGUCCAGUACGGAACG | 0.549 |
| GUUCCGUUGGCGUAAUGGUAACGCGUCUCCCUCCUGAGGAGAAGACUGCGGGUUCGAGUUCCGUACGGAUCG | ≤ 0.5 |

| Variant | yeast fitness |
| --- | --- |
| GUUCCGUUGGCGUAAUGGUAACGCGUCUCCCUCCUGACGAGAAGACUGCGGGUUCGAGUCCCGUACGGAACG | 0.719 |
| GUUCCGUUGGCGUAAUGGUAACGCGUCUCCCUCCUGAGGAGAAGAUUGCGGGUUCGAGUCCCGUACGGUACG | 0.841 |
| GUUCCGUUGGCGUAAUGGUAACGCGUCUCCCUCCUGAGGAGAAGCCCACGGGUUCGAGUCCCGUACGGAACG | ≤ 0.5 |
| GUUCCGUUGGCGUAAUGGUAACGCGUCUCCCUCCUGAGGAGAAGACUGCGGGUUCGAGUCCACUACGGAACG | ≤ 0.5 |
| GUUCCGUUGGCGUAAUGGUAACGCGUCUCCCUCCUGAGGAGAAGACUGCGGGUUCGAGUGCCGUACGGAACG | 0.629 |
| GUUCCGUUGGCGUAAUGGUAACGCGUCUCCCUCCUGAGGAGAAGACUGCGGGUUCGAGUUCCGUACGGAACG | 0.793 |
| GUUCCGUUGGCGUAAUGGUAACGCGUCUCCCUCCUGAGGAGUAGACUGCGGGCUCGAGUCCCGUACGGAACG | ≤ 0.5 |
| GUUCCGUUGGCGUAAUGGUAACGCGUCUCCCUCCUGAGGAGGAGAGUGCGGGUUCGAGUCCCGUACGCAACG | ≤ 0.5 |
| GUUCCGUUGGCGUAAUGGUAACGCGUCUCCCUCCUGAGGAGAAGACUGCGGGUUCGAGUCCCGUAAGGAACG | 0.683 |
| GUUCCGUUGGCGUAAUGGUAACGCGUCUCCCUCCUGAGGAGAAGACUGCGGGUUCGAGUCCCGUAUGGAACG | 0.949 |
| GUUCCGUUGGCGUAAUGGUAACGCGUCUCCCUCCUGAGAAGAAGACUGCGGGUUCGAGUCCCGUACGGAACG | 0.954 |
| GUUCCGUUGGCGUAAUGGUAACGCGUCUCCCUCCUGAGCAGAAGACUGCGGGUUCGAGUCCCGUACGGAACG | 0.787 |
| GUUCCGUUGGCGUAAUGGUAACGCGUCUCCCUCCUGAGGAGAAGGCUGCGGGUUCGAGUCCCGUUCUGAACG | ≤ 0.5 |
| GUUCCGUUGGCGUAAUGGUAACGCGUCUCCCUCCUGAGGAGAAGACUGCGGGUUCGAGUUUCGUACGGAACG | 0.625 |
| GUUCCGUUGGCGUAAUGGUAACGCGUCUCCCUCCUGAGGAGAAGACUGCGGGUUUGAGUCCCGUACGGAACG | 0.743 |
| GUUCCGUUGGCGUAAUGGUAACGCGUCUCCCUCCUGAGGAGAAGCCUGCGGGUUCGAGUCCCGUACGGUACG | 0.806 |
| GUUCCGUUGGCGUAAUGGUAACGCGUCUCCCUCCUGAGGAGAGGACUGCGGGUUCGAGUCCAGUACGGAACG | 0.553 |
| GUUCCGUUGGCGUAAUGGUAACGCGUCUCCCUCCUGAGGAGAAGACUGCGGGUUCGAGUACCGUACGGAGCG | ≤ 0.5 |
| GUUCCGUUGGCGUAAUGGUAACGCGUCUCCCUCCUGAGGAGAAGAUUGCGGGUUCGCGUCCCGUACGGAACG | ≤ 0.5 |
